Experimental findings from ChEMBL document CHEMBL1138799, “4-benzyl- and 4-benzoyl-3-dimethylaminopyridin-2(1H)-ones, a new family of potent anti-HIV agents: optimization and in vitro evaluation against clinically important HIV mutant strains” (J Med Chem, 2004) are described below.

Structures are written as SMILES. pIC50: −log10 of the molar value.

The test system of experiment [1] is Human immunodeficiency virus 1. Kind of experiment: Inhibitory activity against wild type HIV-1 LAI cell line. The conditions noted are these: Human immunodeficiency virus 1, LAI. Format: functional, organism-based. Put shortly: (§1)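 MT4 human T-lymphoblastoid cells were grown in RPMI 1640 with 10% fetal calf serum and antibiotics at 37 °C and 5% CO2. A compound concentration series was combined with HIV-1 LAI at 200 CCID50/well and 30 000 cells/well. Mock-infected cultures with the same concentrations were run in parallel to measure cytotoxicity. After 5 days, cell viability was read by MTT colorimetry. EC50 is the concentration giving 50% infection versus the drug-free control.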

The subject of experiment [2] is Human immunodeficiency virus 1. Kind of experiment: Selectivity index of cytotoxic activity (CC50) to inhibitory activity (IC50) relative to LAI cell line. Format: functional. Put shortly: as §1
Experiment [3] deals with Human immunodeficiency virus 1. In words: Inhibitory activity against HIV-1 mutant strain 181C. Format: functional, organism-based. Summed up:
(§2)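 Mutant HIV-1 made by recombining mutant PR-RT sequence into a PR-RT-deleted HXB2 proviral clone. Serial compound concentrations plated, then virus (200 CCID50/well) and MT4 cells (30 000 cells/well; RPMI 1640, 10% FCS) added; 5 days at 37 °C, 5% CO2; viability read by MTT. EC50 = concentration giving 50% infection versus drug-free control; mock-infected cultures run in parallel for toxicity.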

Experiment [4] relates to Human immunodeficiency virus 1. Kind of experiment: Inhibitory activity against HIV-1 mutant strain 103N. Format: functional, organism-based. Summed up: as §2

A word on the pIC50: it is −log10 of the IC50, conventionally taken in molar units. A lower pIC50 goes with a large IC50.

`CCc1c(C)nc(O)c(N(C)C)c1C(=O)c1cccc(/C=C/c2cccs2)c1` gave a pIC50 in experiment [1] of 7.15. This molecule also registered a Selectivity index in experiment [2] of 1260.
As for `CCc1c(C)nc(O)c(N(C)C)c1Cc1ccnc2ccccc12`, the pIC50 in experiment [3] is 4.20; in experiment [1], 5.30; in experiment [4], 4.10. The Selectivity index in experiment [2] is 20.
In the case of `CCc1c(C)nc(O)c(N(C)C)c1C(=O)c1cccc(C(C)O)c1` (stereo not drawn), the pIC50 in experiment [1] was 7.30. The Selectivity index in experiment [2] was determined as 2000.
The molecule `CCc1c(C)nc(O)c(N(C)C)c1C(=O)c1cccc(/C=C/c2ccccn2)c1` had a negative-log IC50 (pIC50) in experiment [1] of 7.15. The Selectivity index in experiment [2] came out at 1260.
In the case of `CCOC(=O)/C(C#N)=C\c1cccc(C(=O)c2c(CC)c(C)nc(O)c2N(C)C)c1`, in experiment [1], the pIC50 was 6.82. For the same molecule, the Selectivity index in experiment [2] worked out at 631.
For `CCc1c(C)nc(O)c(N(C)C)c1C(=O)c1cccc(/C=C\c2ccco2)c1` the same measures were 7.22 and 794.
In turn, `CCc1c(C)nc(O)c(N(C)C)c1C(=O)c1cccc(/C=C(\C#N)c2ccccc2)c1` gave a pIC50 in experiment [1] of 6.00. The molecule also gave a Selectivity index in experiment [2] of 16.
For `CC/C=C/c1cccc(C(=O)c2c(CC)c(C)nc(O)c2N(C)C)c1` the same measures were 7.30 and 1260.
For `CCOc1cccc(Cc2c(CC)c(C)nc(O)c2N(C)C)c1` the same measures were 8.00 and 794.
For `CCc1c(C)nc(O)c(N(C)C)c1Cc1ccc(OC)c(C)c1` the same measures were 6.41 and 251.
`CCc1c(C)nc(O)c(N(C)C)c1C(=O)c1c(F)cccc1F` gave a pIC50 in experiment [1] of 7.30. In experiment [2], this molecule had a Selectivity index of 2000.
With `CCc1c(C)nc(O)c(N(C)C)c1C(=O)c1cccc(/C=C\c2cccnc2)c1`, in experiment [1], the negative-log IC50 (pIC50) is 7.15. In addition, the Selectivity index in experiment [2] amounted to 631.
For `CCc1c(C)nc(O)c(N(C)C)c1C(=O)c1cccc(C#Cc2ccccc2)c1` the same measures were 6.82 and 631.
On to `CCc1c(C)nc(O)c(N(C)C)c1C(=O)c1cccc(NS(C)(=O)=O)c1`, for which, in experiment [1], the pIC50 was 6.00. In experiment [2], this molecule registered a Selectivity index of 100.
Take `CCc1c(C)nc(O)c(N(C)C)c1C(=O)c1cccc(CNC(C)=O)c1`: the pIC50 in experiment [1] was 6.41. The Selectivity index in experiment [2] turned out to be 251.
Take `CCc1c(C)nc(O)c(N(C)C)c1C(=O)c1ccc(C#N)cc1`: the negative logarithm of the IC50 (pIC50) in experiment [1] was 5.50. Further, the Selectivity index in experiment [2] is 32.
For `CCc1c(C)nc(O)c(N(C)C)c1C(=O)c1cccc(N(CC)CC)c1` the same measures were 5.70 and 50.
Taken in the same sequence, the figures for `CCc1c(C)nc(O)c(N(C)C)c1C(=O)c1cccc(NC(C)=O)c1` were 6.92 and 794.
Taken in the same sequence, the figures for `CCc1c(C)nc(O)c(N(C)C)c1C(=O)c1cccc(/C=C\c2nccs2)c1` were 6.82 and 501.
For the molecule `CCc1c(C)nc(O)c(N(C)C)c1C(=O)c1cccc(-c2ccco2)c1`, the pIC50 in experiment [1] was 7.22. Moreover, the Selectivity index in experiment [2] is 158.
Turning to `CCc1c(C)nc(O)c(N(C)C)c1C(=O)c1cccc(/C=C(\C#N)c2cccnc2)c1`, in experiment [1], the negative-log IC50 (pIC50) is 7.22. The Selectivity index in experiment [2] came to 200.
As for `CCc1c(C)nc(O)c(N(C)C)c1C(=O)c1cccc(/C=C\c2cnccn2)c1`, in experiment [1], the negative-log IC50 (pIC50) is 6.72. Besides, in experiment [2], the Selectivity index stood at 501.
On to `CCc1c(C)nc(O)c(N(C)C)c1C(=O)c1cccc(/C=C/c2ccncc2)c1`, for which the negative logarithm of the IC50 (pIC50) in experiment [1] was 8.00. In addition, the Selectivity index in experiment [2] is 10000.
In turn, `CCc1c(C)nc(O)c(N(C)C)c1C(=O)c1cccc(-c2nccs2)c1` had a pIC50 in experiment [1] of 6.60. This molecule also showed a Selectivity index in experiment [2] of 40.
`CCc1c(C)nc(O)c(N(C)C)c1C(=O)c1cccc(COc2ccccc2)c1` showed a pIC50 in experiment [1] of 7.52. Further, in experiment [2], the Selectivity index was 2510.
Molecule `CCc1c(C)nc(O)c(N(C)C)c1C(=O)c1cccc(/C=C/c2ccoc2)c1` showed a pIC50 in experiment [1] of 7.15. Moreover, the Selectivity index in experiment [2] amounted to 631.
Taken in the same sequence, the figures for `CCc1c(C)nc(O)c(N(C)C)c1C(=O)c1cccc(/C=C/c2nccs2)c1` were 7.52 and 3160.
Turning to `CCc1c(C)nc(O)c(N(C)C)c1C(=O)c1cccc(N2CCCC2=O)c1`, in experiment [1], the pIC50 is 7.40. For the same molecule, in experiment [2], the Selectivity index was found to be 2510.
As to `CCc1c(C)nc(O)c(N(C)C)c1Cc1cc(C)ccc1C`, the pIC50 in experiment [1] is 6.82; in experiment [4], 5.70. Also, the Selectivity index in experiment [2] came to 631.
Turning to `CCc1c(C)nc(O)c(N(C)C)c1C(=O)c1cccc(/C=C/c2ccco2)c1`, the negative-log IC50 (pIC50) in experiment [1] is 7.70. This molecule also had a Selectivity index in experiment [2] of 5010.
Taken in the same sequence, the figures for `CCc1c(C)nc(O)c(N(C)C)c1C(=O)c1cccc(N(C)C)c1` were 6.41 and 251.
Turning to `CCc1c(C)nc(O)c(N(C)C)c1C(=O)c1cccc(CN)c1`, the pIC50 in experiment [1] was 6.41. This molecule displayed a Selectivity index in experiment [2] of 251.
For the molecule `CCc1c(C)nc(O)c(N(C)C)c1Cc1ccc(Cl)cc1`, the negative logarithm of the IC50 (pIC50) in experiment [3] was 5.20; in experiment [1], 6.72. The molecule further returned a Selectivity index in experiment [2] of 50.
In experiment [1], `CCc1c(C)nc(O)c(N(C)C)c1C(=O)c1cccc(/C=C\c2ccccn2)c1` gave a negative-log IC50 (pIC50) of 5.80. For the same molecule, in experiment [2], the Selectivity index was found to be 63.
For `CCc1c(C)nc(O)c(N(C)C)c1Cc1ccc(Br)cc1` the same measures were 5.80 and 63.
Turning to `CCNC(=O)Nc1cccc(C(=O)c2c(CC)c(C)nc(O)c2N(C)C)c1`, in experiment [1], the pIC50 was 5.70. The molecule also returned a Selectivity index in experiment [2] of 50.
For `CCc1c(C)nc(O)c(N(C)C)c1C(=O)c1cccc(/C=C\Cc2ccccc2)c1` the same measures were 5.80 and 32.
With `CCc1c(C)nc(O)c(N(C)C)c1C(=O)c1cccc(/C=C/c2ccsc2)c1`, the pIC50 in experiment [1] is 7.00. This molecule also came in with a Selectivity index in experiment [2] of 1000.
Taken in the same sequence, the figures for `CCc1c(C)nc(O)c(N(C)C)c1C(=O)c1cccc(-c2ccccc2)c1` were 6.41 and 251.
Taken in the same sequence, the figures for `CCc1c(C)nc(O)c(N(C)C)c1C(=O)c1cc(F)cc(C(F)(F)F)c1` were 8.52 and 31600.
Taken in the same sequence, the figures for `CCc1c(C)nc(O)c(N(C)C)c1C(=O)c1cccc(-n2cccc2)c1` were 7.15 and 631.
With `CCc1c(C)nc(O)c(N(C)C)c1C(=O)c1cccc(/C=C/c2cccn2C)c1`, in experiment [1], the pIC50 is 6.51. For the same molecule, the Selectivity index in experiment [2] worked out at 158.
For `CCc1c(C)nc(O)c(N(C)C)c1C(=O)c1cccc(/C=C\c2ccncc2)c1` the same measures were 7.22 and 794.
As for `CCc1c(C)nc(O)c(N(C)C)c1C(=O)c1cccc(C=C(C#N)C#N)c1`, the negative logarithm of the IC50 (pIC50) in experiment [1] was 8.00. Moreover, the Selectivity index in experiment [2] amounted to 3980.
Taken in the same sequence, the figures for `CCc1c(C)nc(O)c(N(C)C)c1C(=O)c1cccc(/C=C/c2ccccc2)c1` were 6.60 and 398.
For `CCc1c(C)nc(O)c(N(C)C)c1C(=O)c1cccc(/C=C(\C#N)c2cccs2)c1`, in experiment [1], the negative logarithm of the IC50 (pIC50) was 6.72. The molecule further showed a Selectivity index in experiment [2] of 126.
For `CCc1c(C)nc(O)c(N(C)C)c1C(=O)c1cccc(/C=C\c2ccccc2)c1` the same measures were 5.90 and 79.
